Glyco luc inh: increase of ERlucT glycosylation luciferase signal, primary screen, N-linked glycosylation inhibitor project, D54 ERlucT cells, luminescence, set 2. reporter increase, % at 12.5 µM. D54 ERlucT glycosylation luciferase reporter, 24 h; percent of 100 nM tunicamycin response. hit rate 0.23% among 360,000;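 active means mean luciferase reporter signal, scaled so untreated is 0 and the glycosylation-blocking control 100, at or above a set limit in every replicate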;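 further: luciferase carries N-glycosylation sites so blocking glycosylation raises the light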
NSD2 HMT inh: NSD2 histone methyltransferase inhibitors, primary screen, biochemical, AlphaScreen, single concentration, set 2. Histone-lysine N-methyltransferase NSD2 (Homo sapiens), O96028. hit rate 0.54% among 310,000. inhibition, % at 12.5 µM. NSD2 peptide methylation, 120 min; in the data active means inhibition above about 50%
RAD54 inh: inhibitors of human RAD54 branch migration, primary screen, biochemical, fluorescence, single point; DNA repair and recombination protein RAD54-like (Homo sapiens), Q92698; RAD54 Holliday junction branch migration, FAM/BHQ fluorescence; inhibition, % at 10.4 µM; hit rate 0.14% among 360,000; AID 602329, 2012;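 active means mean normalized replicate activity at least 40 and at least half of replicates scoring 40 or more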;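 further: inhibitors cause a drop in the FAM fluorescence signal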
Target sequence (Q92698 whole entry, looked up): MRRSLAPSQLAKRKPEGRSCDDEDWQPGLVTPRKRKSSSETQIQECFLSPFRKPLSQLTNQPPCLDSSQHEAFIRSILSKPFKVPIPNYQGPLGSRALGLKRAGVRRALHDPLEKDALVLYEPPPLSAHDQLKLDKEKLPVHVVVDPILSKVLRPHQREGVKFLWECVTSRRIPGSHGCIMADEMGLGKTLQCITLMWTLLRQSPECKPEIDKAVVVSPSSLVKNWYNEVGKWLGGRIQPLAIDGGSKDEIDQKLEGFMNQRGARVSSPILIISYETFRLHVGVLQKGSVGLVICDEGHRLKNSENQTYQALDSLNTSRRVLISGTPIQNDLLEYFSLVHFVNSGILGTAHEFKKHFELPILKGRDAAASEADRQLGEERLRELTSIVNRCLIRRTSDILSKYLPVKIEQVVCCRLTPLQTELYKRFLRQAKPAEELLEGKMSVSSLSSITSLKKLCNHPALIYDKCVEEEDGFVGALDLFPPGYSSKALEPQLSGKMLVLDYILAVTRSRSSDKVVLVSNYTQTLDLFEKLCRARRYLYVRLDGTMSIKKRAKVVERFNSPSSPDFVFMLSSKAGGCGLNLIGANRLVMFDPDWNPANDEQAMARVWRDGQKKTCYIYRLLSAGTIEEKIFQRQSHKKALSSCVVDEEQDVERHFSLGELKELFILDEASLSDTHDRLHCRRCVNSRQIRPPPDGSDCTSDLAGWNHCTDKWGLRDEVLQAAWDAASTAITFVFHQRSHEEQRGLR
FN deposit inh: inhibitors of fibronectin matrix deposition, primary screen, AH1F cells, Alexa488-fibronectin fluorescence, plate reader; AH1F fibroblasts, overnight; inhibition, % at 12.6 µM; hit rate 0.086% among 350,000; AID 743247, 2014;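 active means mean inhibition across replicates of 30% or more, regardless of how many single replicates reach that level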
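Material: AH1F fibroblast monolayer depositing Alexa488-labelled fibronectin into matrix | Input: 10000 AH1F cells/well | Medium: DMEM plus 2% serum, read in PBS | Reagent: Alexa488-fibronectin, 24 nM final in well | Compound dosing: One dose per compound, pinned | Schedule: 1 h adhesion, overnight exposure | Measured by: Fluorescence at 485 nm excitation, 525 nm emission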
RAD52 inh: RAD52 DNA annealing inhibitors, primary screen, biochemical, FRET, single point, set 2 | recombinant RAD52 DNA annealing, FRET fluorescence | DNA repair protein RAD52 homolog (Homo sapiens), P43351 | hit rate 0.46% among 360,000 | inhibition, % at 18.7 µM;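 active means every replicate showing at least 50% inhibition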
AF4-AF9 inh: inhibitors of AF4 peptide binding to AF9, primary screen, biochemical, AlphaScreen, biotin-AF4 peptide, FLAG-AF9, single point; hit rate 0.47% among 350,000; inhibition, % at 10 µM; Protein AF-9 (Homo sapiens), P42568; AID 651704, 2012;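 active means every replicate reaching a set inhibition limit, whatever the replicate mean, cut at about 25% in these data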
A number is an active result; – = inactive; · = not tested or not shown; ! = not confirmed by another sample. This is a sample that favours compounds with a hit; in the whole collection about 1.2% have one here.

SMILES | Glyco luc inh | NSD2 HMT inh | RAD54 inh | FN deposit inh | RAD52 inh | AF4-AF9 inh
COc1cc2c(cc1OC)-c1cc3ccc4c(c3c[n+]1CC2)OCO4 | – | · | – | – | – | –
CC(C)NC(=O)Nc1ccc2c(c1)C(=O)N([C@H](C)CO)C[C@H](C)[C@@H](CN(C)S(=O)(=O)c1ccc(Cl)cc1)OCCCC[C@@H](C)O2 | · | · | – | – | – | –
COc1cccc(-c2nc(C(N)=O)c3[nH]c(=O)n(-c4cccc(Cl)c4)c3n2)c1OC | – | · | – | – | – | –
CCn1c2ccccc2c2cc(NC(=O)COC(=O)c3cccc(S(=O)(=O)NC)c3)ccc21 | – | – | – | – | – | –
c1ccc2c(-c3csc(-c4ccncc4)n3)c[nH]c2c1 | – | – | – | 32.8 | – | –
CC(Oc1ccc2c(c1)c1ccnc3c4ccccc4c(=O)n2c13)C(=O)NCCN1CCOCC1 (centres undefined) | 74 | · | 89 | · | · | ·
C[C@H](O)C#Cc1cnc2c(c1)C(=O)N([C@@H](C)CO)C[C@H](C)[C@@H](CN(C)Cc1ccccn1)O2 | · | · | – | · | – | –
CN(C)N1C(N)=C(C#N)C(c2ccc3c(c2)OCO3)C2=C1CCCC2=O (centres undefined) | – | – | – | · | – | 26
COC(=O)C1CCCCN1C(=O)c1cc(COc2cccc3cccnc23)on1 (centres undefined) | · | – | – | – | – | –
CCN(CC)S(=O)(=O)c1cccc(C(=O)OCC(=O)Nc2ccc3c(c2)c2ccccc2n3CC)c1 | 29.1 | – | · | – | – | –
COCC(=O)Nc1ccc2c(c1)[C@H]1C[C@@H](CC(=O)NCc3ccc(OC)cc3)O[C@@H](CO)[C@H]1O2 | · | · | – | – | – | –
COc1ccc(CN2C[C@H](C)[C@@H](OC)CN(C)C(=O)c3ccc(NC(C)=O)cc3OC[C@@H]2C)cc1 | · | · | – | – | – | –
CC(=O)N1CCCCN2[C@H](CO)[C@@H](c3ccc(C#Cc4ccccc4F)cc3)[C@H]2C1 | · | · | – | · | – | –
CC1OC(CC(=O)O)CC2=C1C(=O)c1c(O)cccc1C2=O (centres undefined) | – | 95 | · | 59 | – | –
COc1ccc2c3c([nH]c2c1)[C@H](CO)N(C(=O)C1CC1)CC31CCN(C)CC1 | · | · | · | · | – | –
CC(C)(C)OC(=O)[C@H](Cc1ccccc1)NC(=O)c1nc[nH]c1C(=O)N1CCc2ccccc2C1 | 32.7 | · | – | – | – | –
COc1cc(CNc2ccc(O)cc2)cc(Br)c1OCc1ccccc1 | 57.4 | – | · | – | – | –
Cc1ccc(-n2cc(CNCCn3nc(C)cc3C)c(-c3ccc(F)cc3)n2)cc1 | – | – | – | – | – | –
COc1cccc(NC(=O)N2[C@@H]3CNC[C@H]2C3c2ccc(/C=C/c3ccccc3)cc2)c1 (some centres undefined) | · | · | · | – | 54.0! | –
O=C(CSc1nc2ncc(Cl)cc2[nH]1)c1c[nH]c2ccccc12 | – | – | – | 33.2 | – | –
c1ccc(-c2ccc(C3[C@H]4CNC[C@@H]3N4Cc3cccc(-c4ccncc4)c3)cc2)cc1 (some centres undefined) | · | · | · | – | 59.2 | –
CC(=O)CSc1nnc(C(F)(F)F)n1C | – | – | · | – | – | 33.2
COc1cccc(-c2ccc3c(c2)[C@@H]2[C@@H](CCN2S(=O)(=O)c2ccccc2C)[C@H](CO)N3C)c1 | · | · | – | – | – | –
COCCCNC(=O)c1cc2c(-c3cccc(OC)c3)nn(C)c2s1 | – | – | – | – | – | –
CC(=O)C1=C(C)OC(N)=C(C#N)C1c1cc([N+](=O)[O-])ccc1Cl (centres undefined) | 29 | – | · | – | – | –
O=C(NCC(F)(F)F)[C@@H]1[C@@H](CO)[C@@H]2Cn3c(cccc3=O)[C@H]1N2CC1CCCC1 | · | · | · | – | – | –
CC(=O)N(C)C[C@@H]1Oc2cc(C#CC(C)C)ccc2S(=O)(=O)N([C@@H](C)CO)C[C@H]1C | · | · | – | – | – | –
